Experimental data taken from publication PMC9322249 (Journal of Food and Drug Analysis, 2017).

What was measured:
[1] = Oxygen radical absorption capacity; conditions: TEAC units; X = EO or compound
Procedure, shortened: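 Peroxyl radical (ROO) scavenging by the oils and individual components, following a published ORAC method, in triplicate. Data are mean ± SD, with significance by ANOVA/Tukey's HSD (p < 0.05).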

[2] = ABTS radical cation bleaching assay; conditions: TEAC units; X = EO or compound
Procedure, shortened: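 ABTS radical cation (ABTS•+) bleaching by essential oils and their individual components, run in triplicate by a published method. Results are given as mean ± SD, compared by ANOVA with Tukey's HSD (p < 0.05).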

[3] = DPPH radical scavenging capacity; conditions: TEAC units; X = EO or compound
Procedure, shortened: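 DPPH radical scavenging by essential oils and individual components, by a published method, in triplicate. Values are expressed as μmol TE/mL EO and given as mean ± SD, with ANOVA/Tukey's HSD at p < 0.05.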

[4] = Chelating power; conditions: for ChP: EDTAE units, X = EO or compound
Procedure, shortened: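 Ferrous ion chelation by essential oils and their major components, by a published method, in triplicate. Results are expressed as EDTA equivalents per volume of EO, mean ± SD, with ANOVA/Tukey's HSD (p < 0.05).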

[5] = Reducing power; conditions: AAE units; X = EO or compound
Procedure, shortened: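 Reduction of potassium ferricyanide by the oils and individual components, by a published method, in triplicate. Results are reported as ascorbic acid equivalents per volume of EO, mean ± SD, with ANOVA/Tukey's HSD (p < 0.05).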

[6] = Thiobarbituric acid reactive substances; conditions: BHTE units; X = EO or compound
Procedure, shortened: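 TBARS formation by oxidation measured in soybean lecithin homogenate as lipid-rich medium, by a published method, in triplicate. Values are expressed as μmol BHTE/mL EO, mean ± SD, with ANOVA/Tukey's HSD (p < 0.05).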

[7] = target: T1, lipoxygenase (LOX) (linoleate:oxygen oxidoreductase, EC 1.13.11.12) (Glycine max, UniProt P08170); assay: Lipoxygenase; assay type: biochemical, Glycine max (soybean); conditions: soybean LOX, linoleic acid substrate, 25 °C; mean ± SD
T1 sequence (P08170 1-839): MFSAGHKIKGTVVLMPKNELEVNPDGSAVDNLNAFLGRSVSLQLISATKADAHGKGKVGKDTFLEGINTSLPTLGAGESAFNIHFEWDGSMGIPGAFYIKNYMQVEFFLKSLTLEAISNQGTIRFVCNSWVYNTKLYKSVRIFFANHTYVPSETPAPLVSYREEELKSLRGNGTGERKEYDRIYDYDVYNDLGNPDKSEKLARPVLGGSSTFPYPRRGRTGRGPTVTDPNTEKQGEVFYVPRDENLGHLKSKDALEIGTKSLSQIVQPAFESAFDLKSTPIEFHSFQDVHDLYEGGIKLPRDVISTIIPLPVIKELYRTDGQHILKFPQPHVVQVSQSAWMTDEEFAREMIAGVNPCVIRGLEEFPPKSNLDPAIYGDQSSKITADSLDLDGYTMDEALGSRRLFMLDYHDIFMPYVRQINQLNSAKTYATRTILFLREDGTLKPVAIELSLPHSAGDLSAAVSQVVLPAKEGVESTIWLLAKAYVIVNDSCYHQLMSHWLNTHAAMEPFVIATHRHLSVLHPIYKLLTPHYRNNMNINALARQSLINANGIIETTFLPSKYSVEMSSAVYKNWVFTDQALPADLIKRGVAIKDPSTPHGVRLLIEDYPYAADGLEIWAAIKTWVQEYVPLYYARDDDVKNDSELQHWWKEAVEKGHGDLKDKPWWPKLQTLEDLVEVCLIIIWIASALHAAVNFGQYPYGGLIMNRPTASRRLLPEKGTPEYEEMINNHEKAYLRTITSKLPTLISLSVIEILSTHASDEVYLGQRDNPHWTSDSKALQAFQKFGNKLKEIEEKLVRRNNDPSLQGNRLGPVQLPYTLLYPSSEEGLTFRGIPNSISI

LOX inhibitory activity, IC50 of main commercially available compounds [7] | SMILES | ORAC [1] | ABTS [2] | DPPH [3] | Chelating power (ChP), result in words [4] | ChP [4] | RdP [5] | TBARS [6]
599 ± 8 μL (Compound)/L | C=CC(C)(O)CCC=C(C)C (centres unmarked) [linalool] | 1.9 ± 0.1 μmol TE/μL X | 0.4 ± 0.0 μmol TE/mL X | N/D (Activity lower than 0.05 units at a maximum assay concentration of 100 mM) | high ChP | 541.6 ± 32.7 μmol EDTAE/mL X | N/D (Activity lower than 0.05 units at a maximum assay concentration of 100 mM) | N/D (Activity lower than 0.05 units at a maximum assay concentration of 100 mM)
422 ± 13 μL (Compound)/L | CC12CCC(CC1=O)C2(C)C (centres unmarked) [camphor] | N/D (Activity lower than 0.05 units at a maximum assay concentration of 100 mM) | N/D (Activity lower than 0.05 units at a maximum assay concentration of 100 mM) | N/D (Activity lower than 0.05 units at a maximum assay concentration of 100 mM) | – | N/D (Activity lower than 0.05 units at a maximum assay concentration of 100 mM) | N/D (Activity lower than 0.05 units at a maximum assay concentration of 100 mM) | N/D (Activity lower than 0.05 units at a maximum assay concentration of 100 mM)
75 ± 3 μL (Compound)/L | CC(=O)OC1CC2CCC1(C)C2(C)C (centres unmarked) [bornyl acetate] | N/D (Activity lower than 0.05 units at a maximum assay concentration of 100 mM) | N/D (Activity lower than 0.05 units at a maximum assay concentration of 100 mM) | N/D (Activity lower than 0.05 units at a maximum assay concentration of 100 mM) | – | 0.1 ± 0.0 μmol EDTAE/mL X | N/D (Activity lower than 0.05 units at a maximum assay concentration of 100 mM) | N/D (Activity lower than 0.05 units at a maximum assay concentration of 100 mM)
58 ± 5 μL (Compound)/L | C=C(C)[C@H]1CC=C(C)CC1 [limonene] | 0.8 ± 0.1 μmol TE/μL X | 3.6 ± 0.2 μmol TE/mL X | N/D (Activity lower than 0.05 units at a maximum assay concentration of 100 mM) | – | 36.7 ± 2.3 μmol EDTAE/mL X | N/D (Activity lower than 0.05 units at a maximum assay concentration of 100 mM) | N/D (Activity lower than 0.05 units at a maximum assay concentration of 100 mM)
